Source: ChEMBL document CHEMBL3425405, “Discovery of Small Molecules for Up-Regulating the Translation of Antiamyloidogenic Secretase, a Disintegrin and Metalloproteinase 10 (ADAM10), by Binding to the G-Quadruplex-Forming Sequence in the 5' Untranslated Region (UTR) of Its mRNA” (J Med Chem, 2015)
Activity calls are given as the source filed them. The rule behind the calls is not given here.

Columns and labels:
[1] = system: HEK-APP; assay: Binding affinity to ADAM10 A10-RNA QGRS (unknown origin) transfected in HEK-APP cells assessed as change in ADAM10 mRNA expression at 0.5 to 1.5 uM after 48 hrs by RT-PCR method; type: cell-based
Method in brief: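 HEK-APP cells cultured 48 h with 0, 0.5, 0.75, 1 or 1.5 μM compound. Total RNA isolated and ADAM10 mRNA measured by RT-PCR, normalized to β-actin.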

[2] = system: HEK-APP; assay: Binding affinity to ADAM10 A10-RNA QGRS (unknown origin) transfected in HEK-APP cells assessed as increase in sAPPalpha level at 1.5 uM after 48 hrs by Western blotting method; type: cell-based
Method in brief: (§1)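 HEK-APP cells (DMEM, 10% FBS, 2 mM glutamine, 0.2 mg/mL G418) treated with 0, 0.5, 0.75, 1 or 1.5 μM compound for 48 h. Lysates in Tris/NaCl/EDTA/1% Triton buffer immunoblotted for ADAM10, APP and β-actin; conditioned medium blotted for sAPPα. Signal by densitometry, normalized to β-actin, relative to blank control; mean ± SD, three independent experiments.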

[3] = system: HeLa; assay: Binding affinity to ADAM10 A10-RNA QGRS (unknown origin) transfected in human HeLa cells assessed as increase in ADAM10 translation efficiency at 1 uM after 24 hrs by Renilla/firefly dual luciferase reporter assay; type: cell-based
Method in brief: (§2)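 HeLa cells transfected with 0.8 μg A10-Wt, A10-Mut or A10-Del plasmid (G-quadruplex motif upstream of Renilla in psiCHECK-2). Screening: 24 h at a single 2 μM concentration. Follow-up: plasmid for 12 h, then 0, 0.5, 1 or 2.5 μM for 24 h. Renilla normalized to firefly, relative to untreated control; mean ± SD of three independent measurements.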

[4] = system: HEK293; assay: Reduction in Abeta40 protein production in APP expressing HEK cells at 1 uM after 48 hrs by ELISA method; type: functional, Homo sapiens; set-up: scale not given: the % may be the effect or the level left
Method in brief: (§3)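 HEK-APP cells treated 48 h with increasing compound concentrations (0.75, 1, 1.5 μM). Secreted Aβ40 in equal amounts of conditioned medium quantified by sandwich ELISA. Values expressed relative to blank control; mean ± SD of three independent experiments.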

[5] = system: HeLa; assay: Binding affinity to ADAM10 5'-UTR mutant RNA QGRS (unknown origin) transfected in human HeLa cells assessed as increase in ADAM10 translation efficiency at 2.5 uM after 24 hrs by Renilla/firefly dual luciferase reporter assay; type: cell-based
Method in brief: (§4)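 HeLa cells transfected with 0.8 μg 5′UTR-Wt or 5′UTR-Mut dual-luciferase plasmid. After 12 h, incubated 24 h with 0, 0.5, 1 or 2.5 μM compound. Renilla luciferase normalized to firefly and expressed relative to the ligand-free control; mean ± SD of three independent experiments, each in triplicate.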

[6] = system: HeLa; assay: Toxicity against human HeLa cells assessed as effect on cell number at 0.5 to 2.5 uM after 24 hrs; type: cell-based
Method in brief: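 HeLa cells inspected for cell number and morphology before the luciferase read-out, after reporter-plasmid transfection and 24 h exposure to 0, 0.5, 1 or 2.5 μM compound.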

[7] = Binding affinity to ADAM10 A10-mutant RNA QGRS (unknown origin) by surface plasmon resonance method
[8] = Binding affinity to ADAM10 A10-RNA QGRS (unknown origin) assessed as increase in RNA-ligand complexes at 0.5 to 10 fold excess compound level by native gel electrophoresis method
Method in brief: (§5)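 A10-RNA-Wt labeled with Cy3/Cy5 folded in 100 mM KCl, 10 mM Tris-HCl, 0.1 mM EDTA (pH 7.5): 95 °C for 5 min, then cooled to room temperature over 90 min. RNA (2 μM) incubated 5 min at room temperature in the dark with 0, 0.5, 1, 5 or 10-fold excess compound. Run on native 16% polyacrylamide gel at 4 °C.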

[9] = Binding affinity to 5'-end biotinylated ADAM10 A10-RNA QGRS (unknown origin) by surface plasmon resonance assay method
Method in brief: (§6)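 SPR with 5′-biotinylated A10-RNA-Wt or A10-RNA-Mut immobilized on a neutravidin chip in running buffer (50 mM Tris-HCl pH 7.5, 100 mM KCl). Ligand serial dilutions in running buffer injected at 20 μL/min for association, then dissociation. Chip regenerated with 50 mM NaOH between runs.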

[10] = system: HEK293; assay: Reduction in Abeta40 protein production in APP expressing HEK cells at 1.5 uM after 48 hrs by ELISA method; type: functional, Homo sapiens; set-up: scale not given: the % may be the effect or the level left; method in brief: as §3
[11] = Drug accumulation in cytoplasm of APP expressing HEK cells at 2 uM after 2 hrs by confocal microscopy; type: ADME, cell-based; conditions: human, hek293, 2 h
[12] = system: HEK293; assay: Effect on APP protein expression in APP expressing HEK cells at 0.5 to 1.5 uM after 48 hrs by Western blotting method; type: functional, cell-based; conditions: Homo sapiens; method in brief: as §1
[13] = system: HeLa; assay: Binding affinity to ADAM10 5'-UTR RNA QGRS (unknown origin) transfected in human HeLa cells assessed as increase in ADAM10 translation efficiency at 0.5 uM after 24 hrs by Renilla/firefly dual luciferase reporter assay; type: cell-based; method in brief: as §4
[14] = Binding affinity to 5'-end biotinylated ADAM10 A10-mutant RNA QGRS (unknown origin) by surface plasmon resonance assay method; method in brief: as §6
[15] = Selectivity index, ratio of affinity to Bcl-2 RNA QGRS (unknown origin) to ADAM10 A10-Wt RNA QGRS (unknown origin) by Renilla/firefly dual luciferase reporter assay
[16] = system: HeLa; assay: Binding affinity to ADAM10 A10-RNA QGRS (unknown origin) transfected in human HeLa cells assessed as increase in ADAM10 translation efficiency at 0.5 uM after 24 hrs by Renilla/firefly dual luciferase reporter assay; type: cell-based; method in brief: as §2
[17] = Toxicity against APP expressing HEK cells assessed as reduction in cell viability after 48 hrs by MTT assay; type: cell-based, HEK293; conditions: human
[18] = system: HEK293; assay: Reduction in Abeta40 protein production in APP expressing HEK cells at 0.5 to 1.5 uM after 48 hrs by ELISA method; type: functional, cell-based; conditions: Homo sapiens; method in brief: as §3
[19] = system: HeLa; assay: Binding affinity to ADAM10 5'-UTR RNA QGRS (unknown origin) transfected in human HeLa cells assessed as increase in ADAM10 translation efficiency at 2.5 uM after 24 hrs by Renilla/firefly dual luciferase reporter assay; type: cell-based; method in brief: as §4
[20] = system: HeLa; assay: Binding affinity to ADAM10 5'-UTR RNA QGRS (unknown origin) transfected in human HeLa cells assessed as increase in luciferase mRNA expression at 0.5 to 2.5 uM after 24 hrs by RT-PCR method; type: cell-based
[21] = Binding affinity to ADAM10 A10-RNA QGRS (unknown origin) assessed as reduction in RNA G-quadruplex bands at 0.5 to 10 fold excess compound level by native gel electrophoresis method; method in brief: as §5
[22] = system: HEK-APP; assay: Binding affinity to ADAM10 A10-RNA QGRS (unknown origin) transfected in HEK-APP cells assessed as increase in ADAM10 protein expression at 0.5 uM after 48 hrs by Western blotting method; type: cell-based; method in brief: as §1
[23] = Toxicity against human HeLa cells assessed as reduction in cell viability after 24 hrs by MTT assay; type: cell-based

Structure (SMILES): CCn1c2ccccc2c2cc(/C=C/c3cc(N4CCN(C)CC4)c4ccccc4[n+]3C)ccc21.[I-]
- Activity [1]: inactive
- fold change (FC) [2]: 3.3
- Activity [3]: 46.9%
- Activity [4]: 20.7%
- Activity [5]: inactive
- Activity [6]: Non-toxic
- Kd [7]: 700000 µM
- Activity [8]: Active
- Kd [9]: 6.1 µM
- Activity [10]: 40.8%
- Drug uptake [11]: Active
- Activity [12]: inactive
- Activity [13]: 9.7%
- Activity [14]: inactive
- Selectivity Index [15]: 3
- Activity [16]: 14.1%
- IC50 at 48 h [17]: 10.7 µM
- Activity [18]: Dose-dependent effect
- Activity [19]: 44.8%
- Activity [20]: inactive
- Activity [21]: Active
- Activity [22]: 20.2%
- IC50 at 24 h [23]: 20.9 µM
